In ChEMBL document CHEMBL3352237, “Synthesis and biological evaluation of novel peptide BF2 as an antibacterial agent against clinical isolates of vancomycin-resistant enterococci” (J Med Chem, 2014):

What was measured:
Enterococcus faecium [1] = assay: Bactericidal activity against vancomycin-resistant Enterococcus faecium clinical isolate 15/213 after 24 hrs by two-fold serial dilution method; type: functional; conditions: isolate 15/213, 24 h
Enterococcus faecalis [2] = assay: Antibacterial activity against vancomycin-resistant Enterococcus faecalis clinical isolate 5648 after overnight incubation by two-fold serial dilution method; type: functional
Enterococcus faecium [3] = assay: Antibacterial activity against vancomycin-resistant Enterococcus faecium clinical isolate 28/211 after overnight incubation by two-fold serial dilution method; type: functional
Enterococcus faecium [4] = assay: Antibacterial activity against vancomycin-resistant Enterococcus faecium clinical isolate 12/266 after overnight incubation by two-fold serial dilution method; type: functional
Enterococcus faecium [5] = assay: Bactericidal activity against vancomycin-resistant Enterococcus faecium clinical isolate 28/211 after 24 hrs by two-fold serial dilution method; type: functional; conditions: isolate 28/211, 24 h
Enterococcus faecium [6] = assay: Antibacterial activity against vancomycin-resistant Enterococcus faecium clinical isolate 6/22 after overnight incubation by two-fold serial dilution method; type: functional
Enterococcus [7] = assay: Antibacterial activity against vancomycin-resistant Enterococcus ATCC 51299 after overnight incubation by two-fold serial dilution method; type: functional
Enterococcus faecium [8] = assay: Bactericidal activity against vancomycin-resistant Enterococcus faecium clinical isolate 7/27 after 24 hrs by two-fold serial dilution method; type: functional; conditions: isolate 7/27, 24 h
Enterococcus faecium [9] = assay: Bactericidal activity against vancomycin-resistant Enterococcus faecium clinical isolate 5484 after 24 hrs by two-fold serial dilution method; type: functional; conditions: isolate 5484, 24 h
Enterococcus faecium [10] = assay: Bactericidal activity against vancomycin-resistant Enterococcus faecium clinical isolate 8/224 after 24 hrs by two-fold serial dilution method; type: functional; conditions: isolate 8/224, 24 h
Enterococcus faecalis [11] = assay: Bactericidal activity against vancomycin-resistant Enterococcus faecalis clinical isolate 7079 after 24 hrs by two-fold serial dilution method; type: functional; conditions: isolate 7079, 24 h
Enterococcus faecium [12] = assay: Antibacterial activity against vancomycin-resistant Enterococcus faecium clinical isolate 147969 after overnight incubation by two-fold serial dilution method; type: functional
Enterococcus faecalis [13] = assay: Bactericidal activity against vancomycin-resistant Enterococcus clinical isolate assessed as log reduction at 2 times MIC after 60 to 120 mins by serial dilution method; type: functional
Summary of the method: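 Time-kill assay: enterococci exposed to peptide at 2× MIC, with viable counts read as log10 CFU/mL over a 60–120 min exposure. Run on ATCC 29212 and a clinical isolate.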

Enterococcus [14] = assay: Bactericidal activity against […] after 24 hrs by two-fold serial dilution method; type: functional; conditions: ATCC 29212, 24 h
Enterococcus [15] = assay: Antibacterial activity against Enterococcus infected in Wistar albino rat assessed as reduction in cell count at 2 times MIC, iv after 1 hr relative to control; type: functional; parameters: scale not given: the % may be the effect or the level left
Summary of the method: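 Female Wistar albino rats, 40−45 days old, 125−150 g, 5 groups of 3. Enterococci were grown to log phase in MH broth, centrifuged at 1000g for 15 min, and diluted in PBS to 4 × 10^6 CFU/mL. Rats were inoculated i.v. and treated i.v. 1 h later with 12.5, 25 or 37.5 mg/kg peptide, PBS vehicle, or linezolid 25 mg/kg. Tail-vein blood taken 1 h post-treatment was plated on blood agar, incubated overnight at 37 °C, and colonies counted.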

Enterococcus faecium [16] = assay: Bactericidal activity against vancomycin-resistant Enterococcus faecium clinical isolate 17301 after 24 hrs by two-fold serial dilution method; type: functional; conditions: isolate 17301, 24 h
Enterococcus faecium [17] = assay: Antibacterial activity against vancomycin-resistant Enterococcus faecium clinical isolate 3864 after overnight incubation by two-fold serial dilution method; type: functional
Enterococcus faecium [18] = assay: Bactericidal activity against vancomycin-resistant Enterococcus faecium clinical isolate 16115 after 24 hrs by two-fold serial dilution method; type: functional; conditions: isolate 16115, 24 h
Enterococcus faecium [19] = assay: Bactericidal activity against vancomycin-resistant Enterococcus faecium clinical isolate 16475 after 24 hrs by two-fold serial dilution method; type: functional; conditions: isolate 16475, 24 h
Enterococcus faecium [20] = assay: Antibacterial activity against vancomycin-resistant Enterococcus faecium clinical isolate 15/213 after overnight incubation by two-fold serial dilution method; type: functional
Enterococcus faecium [21] = assay: Antibacterial activity against vancomycin-resistant Enterococcus faecium clinical isolate 18906 after overnight incubation by two-fold serial dilution method; type: functional
Enterococcus faecalis [22] = assay: Antibacterial activity against vancomycin-resistant Enterococcus faecalis clinical isolate 27728 after overnight incubation by two-fold serial dilution method; type: functional
Enterococcus faecalis [23] = assay: Antibacterial activity against vancomycin-resistant Enterococcus faecalis clinical isolate 21/235 after overnight incubation by two-fold serial dilution method; type: functional
Enterococcus faecium [24] = assay: Antibacterial activity against vancomycin-resistant Enterococcus faecium clinical isolate 12875 after overnight incubation by two-fold serial dilution method; type: functional
[25] = Hemolytic activity against human RBC at 5 times MIC after 1 hr by spectrophotometry; type: ADME, cell-based, Erythrocyte; conditions: red blood cells, read-out: Activity
Enterococcus faecalis [26] = assay: Bactericidal activity against vancomycin-resistant Enterococcus faecalis clinical isolate 7670 after 24 hrs by two-fold serial dilution method; type: functional; conditions: isolate 7670, 24 h
Enterococcus [27] = assay: Antibacterial activity against vancomycin-resistant Enterococcus ATCC 51299 after 18 to 20 hrs by checkerboard titration method in presence of linezolid; type: functional
Enterococcus faecium [28] = assay: Bactericidal activity against vancomycin-resistant Enterococcus faecium clinical isolate 29/203 after 24 hrs by two-fold serial dilution method; type: functional; conditions: isolate 29/203, 24 h
Enterococcus faecium [29] = assay: Bactericidal activity against vancomycin-resistant Enterococcus faecium clinical isolate 14643 after 24 hrs by two-fold serial dilution method; type: functional; conditions: isolate 14643, 24 h
Enterococcus faecium [30] = assay: Antibacterial activity against vancomycin-resistant Enterococcus faecium clinical isolate 151495 after overnight incubation by two-fold serial dilution method; type: functional
Enterococcus faecalis [31] = assay: Antibacterial activity against vancomycin-resistant Enterococcus faecalis clinical isolate 5642 after overnight incubation by two-fold serial dilution method; type: functional
Enterococcus faecalis [32] = assay: Bactericidal activity against vancomycin-resistant Enterococcus faecalis clinical isolate 5814 after 24 hrs by two-fold serial dilution method; type: functional; conditions: isolate 5814, 24 h
Enterococcus faecium [33] = assay: Bactericidal activity against vancomycin-resistant Enterococcus faecium clinical isolate 31176 after 24 hrs by two-fold serial dilution method; type: functional; conditions: isolate 31176, 24 h
Enterococcus faecalis [34] = assay: Antibacterial activity against vancomycin-resistant Enterococcus faecalis clinical isolate 22626 after overnight incubation by two-fold serial dilution method; type: functional
Enterococcus faecium [35] = assay: Bactericidal activity against vancomycin-resistant Enterococcus faecium clinical isolate 23/240 after 24 hrs by two-fold serial dilution method; type: functional; conditions: isolate 23/240, 24 h
Enterococcus faecium [36] = assay: Bactericidal activity against vancomycin-resistant Enterococcus faecium clinical isolate 6/22 after 24 hrs by two-fold serial dilution method; type: functional; conditions: isolate 6/22, 24 h
Enterococcus faecium [37] = assay: Antibacterial activity against vancomycin-resistant Enterococcus faecium clinical isolate 16115 after overnight incubation by two-fold serial dilution method; type: functional
Enterococcus faecium [38] = assay: Antibacterial activity against vancomycin-resistant Enterococcus faecium clinical isolate 31386 after overnight incubation by two-fold serial dilution method; type: functional
Enterococcus faecium [39] = assay: Antibacterial activity against vancomycin-resistant Enterococcus faecium clinical isolate 7/27 after overnight incubation by two-fold serial dilution method; type: functional
Enterococcus faecium [40] = assay: Bactericidal activity against vancomycin-resistant Enterococcus faecium clinical isolate 12/266 after 24 hrs by two-fold serial dilution method; type: functional; conditions: isolate 12/266, 24 h
Enterococcus [41] = assay: Antibacterial activity against vancomycin-resistant Enterococcus clinical isolate after 18 to 20 hrs by checkerboard titration method in presence of vancomycin; type: functional
Enterococcus faecium [42] = assay: Antibacterial activity against vancomycin-resistant Enterococcus faecium clinical isolate 14643 after overnight incubation by two-fold serial dilution method; type: functional

H-RWRLLLLKKH-OH
MBC (Enterococcus faecium [1]): 25 µg/mL
MIC (Enterococcus faecalis [2]): 12.5 µg/mL
MIC (Enterococcus faecium [3]): 12.5 µg/mL
MIC (Enterococcus faecium [4]): 6.25 µg/mL
MBC (Enterococcus faecium [5]): 25 µg/mL
MIC (Enterococcus faecium [6]): 12.5 µg/mL
MIC (Enterococcus [7]): 25 µg/mL
MBC (Enterococcus faecium [8]): 25 µg/mL
MBC (Enterococcus faecium [9]): 25 µg/mL
MBC (Enterococcus faecium [10]): 25 µg/mL
MBC (Enterococcus faecalis [11]): 25 µg/mL
MIC (Enterococcus faecium [12]): 12.5 µg/mL
MBC (Enterococcus faecalis [13]): 25 µg/mL
MBC (Enterococcus [14]): 25 µg/mL
Activity (Enterococcus [15]): 76%
MBC (Enterococcus faecium [16]): 25 µg/mL
MIC (Enterococcus faecium [17]): 6.25 µg/mL
MBC (Enterococcus faecium [18]): 25 µg/mL
MBC (Enterococcus faecium [19]): 25 µg/mL
MIC (Enterococcus faecium [20]): 6.25 µg/mL
MIC (Enterococcus faecium [21]): 12.5 µg/mL
MIC (Enterococcus faecalis [22]): 6.25 µg/mL
MIC (Enterococcus faecalis [23]): 12.5 µg/mL
MIC (Enterococcus faecium [24]): 12.5 µg/mL
hemolysis at 1 h, 5 times MIC [25]: < 5%
MBC (Enterococcus faecalis [26]): 25 µg/mL
fractional inhibitory concentration index (FICI) (Enterococcus [27]): 2.1
MBC (Enterococcus faecium [28]): 25 µg/mL
MBC (Enterococcus faecium [29]): 25 µg/mL
MIC (Enterococcus faecium [30]): 6.25 µg/mL
MIC (Enterococcus faecalis [31]): 12.5 µg/mL
MBC (Enterococcus faecalis [32]): 25 µg/mL
MBC (Enterococcus faecium [33]): 25 µg/mL
MIC (Enterococcus faecalis [34]): 12.5 µg/mL
MBC (Enterococcus faecium [35]): 25 µg/mL
MBC (Enterococcus faecium [36]): 25 µg/mL
MIC (Enterococcus faecium [37]): 12.5 µg/mL
MIC (Enterococcus faecium [38]): 6.25 µg/mL
MIC (Enterococcus faecium [39]): 12.5 µg/mL
MBC (Enterococcus faecium [40]): 25 µg/mL
fractional inhibitory concentration index (FICI) (Enterococcus [41]): 0.25
MIC (Enterococcus faecium [42]): 6.25 µg/mL
